Assay results: ChEMBL document CHEMBL1135682, “Synthesis and antimycobacterial activity of pyrazine and quinoxaline derivatives” (J Med Chem, 2002)
Values after ≈ are worked out from the molar mass of the structure shown.

How the values were obtained:
[1] = Partition coefficient was evaluated using method of Morgiuchi et al; assay type: physicochemical; conditions: octanol/water; read-out: mLog P
[2] = Minimum inhibitory concentration against Mtb H37Rv using Middlebrook 7H9 with glycerol and OADC enrichment; assay type: functional; conditions: Mycobacterium tuberculosis
[3] = Minimum inhibitory concentration against MAC NJ211 using Middlebrook 7H9 with glycerol and OADC enrichment; assay type: functional; conditions: Mycobacterium avium
Method in brief: (§1)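 Run in-house in Middlebrook 7H9 broth with glycerol and OADC enrichment, pH 6.6, against Mtb H37Ra or M. avium; the M. avium strains came from the National Jewish Center, Denver. Ethambutol served as a reference drug. The read-out is the MIC.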

[4] = Minimum inhibitory concentration against Mtb H37Ra using Middlebrook 7H9 with glycerol and OADC enrichment; assay type: functional; conditions: Mycobacterium tuberculosis; method in brief: as §1

| Compound | logP [1] | MIC [2] | MIC [3] | MIC [4] |
| --- | --- | --- | --- | --- |
| O=C(OCc1ccc([N+](=O)[O-])cc1)c1ccccc1 | 3.45 | > 6.25 µg/mL |  |  |
| O=C(OCc1ccc([N+](=O)[O-])cc1)c1cnccn1 | 0.99 | 6.25 µg/mL (≈ 24.1 µM) | > 128 µg/mL | 128 µg/mL (≈ 494 µM) |
| CC(=O)OCc1ccc([N+](=O)[O-])cc1 | 2.02 | > 6.25 µg/mL | > 128 µg/mL | > 128 µg/mL |
| O=C(OCc1ccccc1[N+](=O)[O-])c1cnccn1 | 0.99 | > 6.25 µg/mL | > 128 µg/mL | 64 µg/mL (≈ 247 µM) |
| O=C(OCc1ccc([N+](=O)[O-])cc1)c1ccccn1 | 2.29 | > 6.25 µg/mL | > 128 µg/mL | 128 µg/mL (≈ 496 µM) |
| NC(=O)c1cnc2ccccc2n1 | 0.13 | > 6.25 µg/mL | > 128 µg/mL | > 128 µg/mL |
| CC(=O)OCc1ccc(OC(C)=O)cc1 | 2.03 |  | 128 µg/mL (≈ 615 µM) | 8 µg/mL (≈ 38.4 µM) |
| CCCCCCC(C)OC(=O)c1cnc2ccccc2n1 (configuration not stated) | 2.7 | > 6.25 µg/mL | 128 µg/mL (≈ 447 µM) | 64 µg/mL (≈ 223 µM) |
| CC(=O)Oc1ccc(COC(=O)c2cnccn2)cc1 | 0.92 | 6.25 µg/mL (≈ 23 µM) | 16 µg/mL (≈ 58.8 µM) | < 0.25 µg/mL |
| NNC(=O)c1cnc2ccccc2n1 | 0.16 | > 6.25 µg/mL | > 128 µg/mL | 64 µg/mL (≈ 340 µM) |
| COC(=O)c1cnc2ccccc2n1 | 0.84 | > 6.25 µg/mL | > 128 µg/mL | > 128 µg/mL |
| CCCCCCCCOC(=O)c1cnc2ccccc2n1 | 2.61 | > 6.25 µg/mL | 128 µg/mL (≈ 447 µM) | 128 µg/mL (≈ 447 µM) |
| O=C(OCc1ccccc1)c1cnccn1 | 0.94 | > 6.25 µg/mL | > 128 µg/mL | 16 µg/mL (≈ 74.7 µM) |
| CCCOC(=O)c1cnc2ccccc2n1 | 1.41 | 6.25 µg/mL (≈ 28.9 µM) | 128 µg/mL (≈ 592 µM) | 64 µg/mL (≈ 296 µM) |
| CC(=O)Oc1ccc(COC(=O)c2cnc3ccccc3n2)cc1 | 2.15 | 6.25 µg/mL (≈ 19.4 µM) | 16 µg/mL (≈ 49.6 µM) | 0.5 µg/mL (≈ 1.55 µM) |
| O=C(OCc1ccc(C(F)(F)F)cc1)c1cnccn1 | 1.87 | > 6.25 µg/mL | > 128 µg/mL | 128 µg/mL (≈ 454 µM) |
| O=C(O)c1cnc2ccccc2n1 |  |  | > 128 µg/mL | > 128 µg/mL |
| O=C(OCc1ccc([N+](=O)[O-])cc1)c1cnc2ccccc2n1 | 2.27 | > 6.25 µg/mL | > 128 µg/mL | > 128 µg/mL |
| O=C(O)c1cnccn1 [PYRAZINOIC ACID] |  |  | > 128 µg/mL | 64 µg/mL (≈ 516 µM) |
| CC(=O)Oc1ccc(COC(=O)c2ccccc2)cc1 | 3.38 | > 6.25 µg/mL | 128 µg/mL (≈ 474 µM) | 16 µg/mL (≈ 59.2 µM) |
| O=C(OCc1ccccc1[N+](=O)[O-])c1cnc2ccccc2n1 | 2.27 | > 6.25 µg/mL | > 128 µg/mL | > 128 µg/mL |
